Rows were chosen to be rich in hits. Some 2.5% of all compounds tested hit in one or more screens of this group.
Diaphorase act: counter-screen for diaphorase-based assays: diaphorase activators and chemical reducers; Diaphorase/resazurin coupled assay, resorufin fluorescence, 16 min; active compounds read high; 1 = vehicle wells, 0 = NADH-free wells; activation factor at 20 µM; 0.005% of 190,000 active; AID 1229;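 active means diaphorase activity raised at least twofold by the compound at 20 µM; inactive means activation factor below 2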
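Assay system: Purified diaphorase enzyme from Clostridium kluyveri | Amount: Enzyme 0.07 U/mL final | Dosing: Compound 20 µM once, DMSO 1% | Timing: 16 min reaction at room temperature | Detection: Fluorescence, excitation 544 nm and emission 590 nm | Evaluation: Higher resorufin formation from activation or reduction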
FLuc stim CS: affects firefly luciferase, flagging false hits in luciferase stimulation screens. ATPlite luciferase biochemical, luminescence, 10 min; 0 = ATP-free wells, 1 = DMSO control. P08659. 200,000 tested, under 10 active. activation factor at 10 µM;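 active means luciferase activation factor, scaled between plate controls, of at least 2 with compound at 10 µM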
Target sequence (P08659 whole entry, looked up): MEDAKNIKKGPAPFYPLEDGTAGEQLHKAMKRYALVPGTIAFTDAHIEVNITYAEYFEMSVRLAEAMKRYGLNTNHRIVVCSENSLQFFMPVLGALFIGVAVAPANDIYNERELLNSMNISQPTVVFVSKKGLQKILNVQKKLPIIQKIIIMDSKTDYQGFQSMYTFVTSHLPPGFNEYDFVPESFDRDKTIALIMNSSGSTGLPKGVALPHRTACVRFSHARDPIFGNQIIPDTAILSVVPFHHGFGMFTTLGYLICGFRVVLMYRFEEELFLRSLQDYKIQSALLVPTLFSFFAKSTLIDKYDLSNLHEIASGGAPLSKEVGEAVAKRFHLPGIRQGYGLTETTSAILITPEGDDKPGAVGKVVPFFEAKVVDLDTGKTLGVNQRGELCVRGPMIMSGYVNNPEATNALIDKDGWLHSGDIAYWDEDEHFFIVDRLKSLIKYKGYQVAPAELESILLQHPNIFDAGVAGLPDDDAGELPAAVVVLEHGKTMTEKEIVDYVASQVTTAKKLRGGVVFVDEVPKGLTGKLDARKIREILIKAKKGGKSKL
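System: cell-free luciferase reagent; medium: PBS as buffer for the ATP substrate; doses: test compounds dosed from 2 mM stocks in 100% DMSO; incubation: 10 min, room temperature; measured by: luminescence from luciferase reaction; read-out: luciferase activation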
PMI act hi M6P: activators of human phosphomannose isomerase at near-saturating mannose 6-phosphate. coupled PMI enzyme assay, resazurin fluorescence, 20 min; active compounds read high; 1 = untreated enzyme, 0 = substrate-free blank. activation factor at 20 µM. 0.34% of 190,000 active. AID 1216;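 active means activation factor of 2 or more at 20 µM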
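Test system: human phosphomannose isomerase with PGI, G6PDH, diaphorase coupling enzymes; amount: 15 ng/mL PMI; incubation: enzyme reaction with compound 20 min at room temperature; technique: resorufin fluorescence (Ex 544/Em 590 nm) from resazurin via diaphorase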
PMI activator: phosphomannose isomerase (human) activation. purified human PMI, coupled resazurin fluorescence, 20 min; active compounds read high; 1 = vehicle control, 0 substrate-free wells. AID 1214. activation factor at 20 µM. P34949. 0.005% of 190,000 active;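 active means activation factor of 2 or more at 20 µM, relative to plate controls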
Diaph inh CS: counter-screen for diaphorase-based assays: diaphorase inhibitors and chemical oxidizers. 0.69% of 190,000 active. inhibition, % at 20 µM. diaphorase resazurin-to-resorufin fluorescence, NADH, 16 min; bacterial (C. kluyveri) enzyme, not human. AID 1217;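 active means primary screen inhibition at 20 µM above a set limit, cut at about 50% in these data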;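 further: plate controls were DMSO with full reaction for no effect and wells lacking NADH for full effect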
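Benchmarks: positive control wells lacking NADH, neutral wells with DMSO only. System: bacterial diaphorase enzyme (C. kluyveri). Input: 0.14 U/mL diaphorase, enzyme working solution. Detection: resorufin fluorescence, excitation 544 nm, emission 590 nm. Times: 16-min room-temperature incubation before reading.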
FLuc inh counter: Photinus pyralis luciferase inhibition counter-screen. P08659. ATPLite firefly luciferase biochemical luminescence, 10 min. inhibition, % at 10 µM. 1.5% of 200,000 active;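 active means inhibition above about 50% when tested at 10 µM, limit read from the data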
Starred values were filed as active, the others as inactive; x = no result shown.

SMILES	Diaphorase act	FLuc stim CS	PMI act hi M6P	PMI activator	Diaph inh CS	FLuc inh counter
CC(C)c1ccc(/C=C/C(=O)Nc2nncs2)cc1	0.9	0.4	1	1	8.9	58.9*
Cc1c(C(=O)N2CCc3ccccc3C2)oc2ccc(S(=O)(=O)N3CCCCCC3)cc12	0.8	1.1	0.9	0.9	20.3	-5.0
CCc1oc(C(=O)O)cc1CN(CC)CC	0.9	1	0.9	0.9	7.8	-4.2
Cc1cc2c3nonc3ccc2n1-c1ccccc1	0.8	1.1	1	1	16.3	-9.4
COc1ccc(-c2cn3cccc(C)c3n2)cc1F	0.8	0.6	0.9	1	17.2	43.0
Cc1cccc(/C(N)=N/OC(=O)C23CC4CC(CC(C4)C2)C3)c1	0.9	0.4	0.9	0.9	10.7	62.0*
Cc1ccnc(NC(=O)/C=C/c2ccccc2Cl)c1	0.9	0.2	1.2	1.1	8.8	76.5*
O=C(COc1ccc(Cl)cc1)Nc1ncc([N+](=O)[O-])s1	1	0.4	1.1	1.2	0.0	58.7*
CC(C)c1ccc(/C=N/Nc2ccc(C(=O)O)cc2)cc1	0.9	0.5	2.5*	1.8	13.1	48.7
CCN(CC)Cc1cc(O)c(CN(CC)CC)cc1O	0.5	1.1	0.5	0.7	53.1*	-5.5
O=C(O/N=C1/CCSc2ccccc21)c1ccccc1	0.9	0.3	1	0.9	5.0	74.6*
C=C(C)C1CC=C(C)/C(=N\NC(=S)Nc2ccc(C)cc2)C1 (configuration not stated)	0.3	1	0.9	0.9	66.0*	-2.6
COc1cccc2c1C(=O)O/C2=C/c1ccc2c(c1)OCO2	0.9	0.2	0.9	0.9	8.6	84.6*
O=C(O/N=C1\CCCc2ccccc21)c1ccc(F)cc1	0.9	0.1	1	1.1	8.8	86.9*
N#Cc1c(/N=C/c2ccco2)sc2c1CCC2	0.9	0.5	0.9	0.9	13.9	50.4*
Oc1c(Br)cc(Br)cc1C=Nc1ccc2c(c1)OCCO2	0.6	0.8	0.4	0.8	42.9	20.5
Cc1ccc(NCc2nc3ccccc3n2C)cc1	1	0.3	0.9	0.8	3.7	69.5*
O=c1c2c(nc3cc(-c4cccc(Cl)c4)[nH]n13)CCC2	0.8	0.5	1	0.9	16.6	46.9
Clc1ccccc1OCc1nc(-c2ccccn2)no1	0.8	0.5	0.9	0.9	16.3	51.3*
CC1(C)CC(=O)C(C(C2=C(O)CC(C)(C)CC2=O)c2ccc(Br)s2)C(=O)C1 (configuration not stated)	0.9	0.9	1.1	0.9	9.5	5.0
Cc1ccc(-n2c(O)c(/C=N/Nc3ccc(S(=O)(=O)N4CCOCC4)cc3[N+](=O)[O-])c3ccccc3c2=O)c(C)c1	0.8	0.9	1	1	23.1	12.9
COc1ccc2nc(NC(=O)Nc3ccccc3)sc2c1	0.8	0.3	0.8	0.9	19.4	70.2*
CC(N=C1NS(=O)(=O)c2ccccc21)C(=O)NCc1ccc2c(c1)OCO2 (configuration not stated)	0.8	1.1	1	1	16.6	-6.0
Cc1cccc(NC(=S)NNC(=O)c2sccc2C)c1	1.1	0.6	1.2	1.2	-8.4	35.4
COC(=O)c1c(O)c2ccccc2[nH]c1=O	1	1	1.1	1	-2.9	2.8
SMILES	Diaphorase act	FLuc stim CS	PMI act hi M6P	PMI activator	Diaph inh CS	FLuc inh counter
O=C(Cn1nc(C(=O)O)c2ccccc2c1=O)NCCC1=CCCCC1	0.8	1.1	0.9	0.9	16.3	-6.2
CCOc1ccc(C2CC(c3ccc(F)cc3)n3ncnc3N2)cc1 (configuration not stated)	0.9	1.1	0.9	0.9	14.3	-11.7
CCC(=O)OCCNc1cc(Sc2nc3ccccc3[nH]2)c2nonc2c1[N+](=O)[O-]	0.7	1	0.7	0.9	31.1	1.0
Cc1ccnc(NC(=O)Nc2cccc(F)c2)n1	1	0.9	0.8	0.9	4.9	7.2
CC(=O)c1c(N2CCN(c3cccc(Cl)c3)CC2)nc(=S)n(-c2ccccc2)c1C	0.4	1.1	0.9	0.9	61.4*	-8.7
Cc1ncsc1C(=O)Nc1nc2c(s1)CCCC2	1.1	0.5	1	1	-8.5	45.4
NC(=O)CSc1nnc(C2CC2)n1Cc1ccccc1	0.9	1.1	0.9	0.9	10.6	-8.6
Cc1cc2ccccc2c(=O)n1CC(=O)NCCC1=CCCCC1	0.8	0.4	0.8	1	20.7	60.1*
CCOc1ccccc1N1CCN(Cc2cccc(OC)c2O)CC1	0.9	1.1	1	0.9	10.2	-5.4
CC1(CC(=O)N/N=C/c2cc([N+](=O)[O-])c(O)cc2O)OCCO1	0.4	1	1.4	1.1	60.2*	-1.8
COc1cc(NC(=S)N2CCC(C(N)=O)CC2)cc(OC)c1	0.8	1.1	1	1	18.7	-5.6
COc1ccc(-c2nc3nc(C)cc(C)n3n2)cc1	0.9	0.4	0.9	0.9	14.7	58.9*
COc1ccc(/C=N/Nc2ccc(C(=O)O)cc2)cc1Br	1.1	0.8	2.5*	1.8	-5.5	20.5
CCOc1ccc(C2CC(c3c(O)c4ccccc4oc3=O)=NN2c2ccccc2)cc1OC (configuration not stated)	0.8	1	2.6*	1.6	20.7	-1.0
Cc1ccc(C(=O)Nc2scc(-c3ccccc3)c2C(=O)O)o1	0.8	0.8	1	1	22.1	15.1
CCOC(=O)c1c(C)oc2c1c(C(c1cccnc1)N1CCN(C)CC1)c(O)c1ccccc12 (configuration not stated)	0.7	1	0.7	0.6	28.8	-2.4
Cc1cc(C)cc(NC(=O)CCN2CC(C)OC(C)C2)c1 (configuration not stated)	0.9	1	1	1	9.3	-3.2
Cc1ccc(C(=O)C(O)C(c2ccc(C)cc2)N2CCCCC2)cc1 (configuration not stated)	1	1.1	1	0.9	4.9	-6.5
[O-]C1=N/[N+](=C/c2ccc(Cl)cc2)CC1	1.1	1	2*	1.5	-12.2	1.5
Cc1cccc(/C(N)=N/OC(=O)Cc2ccccc2)c1	1	0.9	1	0.9	4.5	12.0
CCCCN1C(=O)C(=O)N(CC(=O)Nc2cc(OCC)c(N3CCOCC3)cc2OCC)C1=O	1	1.1	1	1	2.4	-5.1
Cc1ccc(-n2c(O)c(C=Nc3ccccc3-c3n[nH]c(=S)[nH]c3=O)c3ccccc3c2=O)c(C)c1	0.3	1	0.8	0.9	72.2*	-3.4
Oc1ccc(CN2CCN(c3ccccc3)CC2)c2cccnc12	0.3	1	0.5	0.6	65.7*	-4.7
COc1cccc(/C=N/Nc2nc3ccccc3n3cnnc23)c1O	0.3	0.6	1.2	0.9	65.6*	37.3

High-throughput results: PubChem BioAssay, Sanford-Burnham Center for Chemical Genomics
